This is a sample that favours compounds with a hit; in the whole collection about 2.9% have one here.
PGC1a acetyl inh = PGC1a acetylation modulation, inhibitor mode | 0.17% of 350,000 active | inhibition, % at 15.6 µM | AID 651687 | U2OS PGC1a acetylation, AlphaScreen anti-acetyl-lysine; with virally co-expressed GCN5 acetyltransferase;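 active = every replicate shows inhibition of at least 40%; inconclusive = mean inhibition at least 40% but some replicate below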;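 note: 0% = neutral control wells and 100% = positive control wells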
SIRT5 block = sirtuin-5 (human) deacylase inhibition | Q9NXA8 | Purified SirT5, succinyl-peptide AMC, trypsin-coupled fluorescence | inhibition, % at 15 µM | 1.1% of 330,000 active; in the data active = inhibition above about 15%; inconclusive = no clear call, values can overlap the other calls
Target sequence (Q9NXA8 whole entry, looked up): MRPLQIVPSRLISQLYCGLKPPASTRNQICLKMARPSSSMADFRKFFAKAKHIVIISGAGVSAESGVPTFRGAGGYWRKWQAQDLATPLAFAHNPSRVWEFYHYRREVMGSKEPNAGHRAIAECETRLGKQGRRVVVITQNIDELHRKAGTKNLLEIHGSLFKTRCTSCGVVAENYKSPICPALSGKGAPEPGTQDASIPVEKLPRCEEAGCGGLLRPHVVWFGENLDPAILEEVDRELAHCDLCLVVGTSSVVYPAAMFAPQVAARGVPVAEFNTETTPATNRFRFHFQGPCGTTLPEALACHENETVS
DENV2 CPE = DENV2-induced cell death inhibition; AID 651640; CPE inhibition, % at 9.99 µM; 1.7% of 350,000 active; DENV2-infected cells, cytopathic effect rescue, plate reader; in the data active = CPE inhibition above about 20%, passing the limit was not always enough; inconclusive = no clear call, values can overlap the other calls; tested in BHK-21 cells;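 note: 0% = median of neutral control wells and 100% = median of positive control wells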
Statin myotox sup = protects C2C12 myotubes from simvastatin toxicity | 0.78% of 330,000 active | rescue of ATP level, % at 7.49 µM | ATP luminescence, 48 h; scaled: DMSO 0, geranylgeraniol control 100;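 active = mean ATP rescue above about 67%, or every replicate alone reaching that limit, limit read from the data, passing the limit was not always enough; inconclusive = no clear call, values can overlap the other calls; inactive = mean under the limit and some replicate under it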;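 note: myotubes were challenged with 10 µM simvastatin during compound exposure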
S100A4 inh HTS = blocks human S100A4 binding to myosin IIA peptide; inhibition, % at 10.7 µM; 0.14% of 360,000 active; S100A4/TAMRA-MyoIIA peptide fluorescence polarization;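 active = mean inhibition of at least 70% across replicates, with every replicate also reaching that level; inconclusive = mean inhibition reaches 70% but some replicates fall short; inactive = mean inhibition below 70%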
Target sequence (P26447 whole entry, looked up): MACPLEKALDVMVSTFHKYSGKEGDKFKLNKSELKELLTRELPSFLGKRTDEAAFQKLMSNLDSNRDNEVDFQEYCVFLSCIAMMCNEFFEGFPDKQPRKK
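Assay system: human S100A4 monomer with TAMRA-labelled myosin IIA peptide / Buffer or medium: Calcium-containing HEPES buffer, pH 7.2 / Reagent: TAMRA-labelled myosin IIA heavy-chain peptide probe, 5 nM / Compound: one dose per compound / Timing: polarization read 5 min after assay mix addition, stable 5–60 min / Benchmarks: neutral control DMSO, positive control TFP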
Active calls of the source: *; u = inconclusive; x = no result given; ! = not confirmed by another sample.

SMILES	PGC1a acetyl inh	SIRT5 block	DENV2 CPE	Statin myotox sup	S100A4 inh HTS
CCNC(=O)C[C@H]1CC[C@H]2[C@H](COc3ccc(NC(=O)C4CCCCC4)cc3C(=O)N2C)O1	-1	1	13	0	-1
O=C(c1cc2cc(Cl)cc(Cl)c2oc1=O)N1CCOCC1	6	x	x	115*	x
CCN(C(C)=O)c1cccc2ccccc12	-3	x	x	147*	x
COc1ccc(S(=O)(=O)n2ccc(C)n2)cc1C	-9	2	u	0	-9
CC(=O)N1c2ccc(S(=O)(=O)NCC3CCC(C(=O)NC4CCC(C)CC4)CC3)cc2CC1C (centres undefined)	-7	-3	1	-4	2
CCCC#Cc1ccc2c(c1)O[C@@H](CN(C)C(=O)c1ccccc1F)[C@@H](C)CN([C@@H](C)CO)S2(=O)=O	1	17*	-12	2	-4
Cc1cc(S(=O)(=O)N2CCN=C2c2ccccc2)c(C)cc1Cl	x	21*	3	x	0
O=C(Nc1ccccc1F)N[C@H]1CC[C@@H](CCNC(=O)C2CCCCC2)O[C@@H]1CO	-5	3	2	-7	17
O=C(O)c1cccc(-c2ccc(/C=c3/sc4nc5ccccc5n4c3=O)o2)c1	-3	30*	-2	-7	-8
CCOC(=O)C1=CN2CCC[C@H]2CC1=O	x	x	63*	-13	0
O=C1CNC[C@H]2[C@@H](c3ccc(C#CC4CCCC4)cc3)[C@@H](CO)N12	-9	-2	10	x	88*
CCCCC(CC)C(=O)Oc1ccc(O)c(C(C)(C)C)c1 (centres undefined)	4	19*	11	0	-8
C[C@@H]1CN([C@H](C)CO)C(=O)Cc2cc(NC(=O)Cc3ccccc3)ccc2O[C@H]1CN(C)C(=O)Nc1ccc2c(c1)OCO2	-13	4	0	-9	5
Cc1noc(C)c1NC(=O)Nc1cccc2c1O[C@H](CN(C)Cc1ccc(C(=O)Nc3ccccc3N)cc1)[C@@H](C)CN([C@@H](C)CO)C2=O	6	22*	1	x	-2
CC(C)CC#Cc1cnc2c(c1)C(=O)N([C@H](C)CO)C[C@@H](C)[C@H](CN(C)Cc1ccccc1C(=O)O)O2	0	7	13	5	-5
C#Cc1ccc([C@H]2C=C(C(=O)OCC=C)O[C@@H](OCc3ccc(CO)cc3)C2)cc1	x	x	3	-2	4
COCC(=O)N1[C@H](CO)[C@@H](c2ccccc2)C12CN(C(=O)Cc1ccccn1)C2	-4	0	1	x	97*
C[C@H](CO)NC(=O)[C@@H]1C[C@H]1[C@@H](NP(=O)(c1ccccc1)c1ccccc1)c1ccccc1	-6	-3	-6	116*	-2
C[C@@H]1CN([C@@H](C)CO)C(=O)c2cc(NC(=O)C3CC3)ccc2O[C@H]1CN(C)Cc1ccc(Oc2ccccc2)cc1	-1	2	33*	-15	24
Cc1noc(C)c1NC(=O)N[C@@H]1CC[C@@H](CCNC(=O)C2CCCC2)O[C@H]1CO	4	2	25*	-2	5
CCOc1ccc(C(=O)C(CN2CCOCC2)c2ccccc2)cc1 (centres undefined)	32	x	x	92*	x
C[C@@H]1CN([C@H](C)CO)C(=O)CCCn2cc(nn2)CO[C@@H]1CN(C)S(=O)(=O)c1ccccc1F	4	-5	4	-11	-8
CCC(=O)N1[C@H](C#N)[C@@H](c2ccccc2-c2ccccc2)[C@H]1CO	x	-3	-4	x	-5
C[C@@H]1CN([C@H](C)CO)C(=O)c2cc(NC(=O)Nc3ccc(C(F)(F)F)cc3)ccc2O[C@H]1CN(C)S(=O)(=O)c1ccccc1	13	-1	33*	-23	0
COCC(=O)Nc1ccc2c(c1)C(=O)N(C)[C@@H]1CC[C@@H](CC(=O)NCC3CCCCC3)O[C@H]1CO2	5	7	-14	-26	20
SMILES	PGC1a acetyl inh	SIRT5 block	DENV2 CPE	Statin myotox sup	S100A4 inh HTS
C[C@H](CO)N1C[C@H](C)[C@@H](CN(C)S(=O)(=O)c2ccc(Cl)cc2)Oc2ccc(NC(=O)c3ccncc3)cc2CC1=O	0	-5	-5	-8	-7
C[C@@H]1CN([C@@H](C)CO)C(=O)c2cc(C#Cc3ccccc3)cnc2O[C@@H]1CN(C)C(=O)c1ccccn1	3	2	-3	-11	15
OC[C@H]1[C@H]2c3ccccc3NC[C@H]2N1Cc1ccccc1Cl	10	1	16	39	1
O=C(Nc1cccc(Cl)c1)Nc1cccc(C(=O)O)c1	-4	23*	3	x	-3
COc1ccc(C(=O)NC2CC3CCCC(C2)N3Cc2ccccc2)c(OC)c1 (centres undefined)	12	24*	-5	-8	1
CC(C)NC(=O)Nc1ccc2c(c1)C(=O)N([C@H](C)CO)C[C@H](C)[C@H](CN(C)C(=O)C1CCCCC1)OCCCC[C@H](C)O2	4	x	x	16	x
COc1ccc([N+](=O)[O-])cc1NC(=O)C(C)OC(=O)C1CC(=O)N(Cc2ccco2)C1 (centres undefined)	-14	3	95*	9	0
O=C(Nc1ccccc1)N1CCCCN2[C@H](CO)[C@H](c3ccc(C#CC4CC4)cc3)[C@H]2C1	-18	3	34*	x	10
COc1ccc2c3c(n(C)c2c1)[C@H](CO)NCC31CN(Cc2ccccc2F)C1	-5	x	1	x	x
CCOc1ccc(NS(=O)(=O)c2ccc(C(=O)N3CCCCC3)cc2)cc1	0	-2	-7	-12	-6
CO[C@H]1CN(C)C(=O)c2ccc(NC(=O)Nc3cccc(F)c3)cc2OC[C@H](C)NC[C@@H]1C	-5	-1	-1	x	-3
COc1ccc(-c2nc3ccc(Br)cn3c2Cc2cccc(F)c2)cc1OC	-2	0	9	8	-1
Cc1nn(C)cc1CNC(=O)Nc1ccc(Br)cc1Cl	-4	x	x	4	x
CCOC(=O)CCS(=O)(=O)c1nc(-c2ccccc2)cc(C(F)(F)F)n1	68*	x	x	-4	x
CC(C)C(=O)Nc1ccc2c(c1)nc(CCN1CCCCC1)n2C	-3	-2	2	-4	2
N#C[C@H]1[C@@H](c2ccc(C#Cc3ccc(F)cc3)cc2)[C@H](CO)N1C(=O)C1CCCC1	-29	-5	-4	10	-12
CN(C)C(=O)C[C@@H]1C[C@H]2c3cc(NC(=O)c4ccc5c(c4)OCO5)ccc3O[C@H]2[C@H](CO)O1	-7	1	4	5	0
